ChEMBL document CHEMBL1221230, “Inhibition of eukaryotic translation elongation by cycloheximide and lactimidomycin” (Nat Chem Biol, 2010)
Active and inactive are the calls of the source. No cut-off for these calls is given here. Numbered stars: 1 amine (or outer) side, 2 acyl side, 3 side chain; on linkers, the order of the positions; unused ones are H or OH. Bridge positions count the residues as written; N and C are the ends. Square brackets hold non-standard residues; d marks the D form. Peptide text beside a SMILES is read from it. I, II: the chains in the order shown. Actinocin(1to9) = Cc1c2oc3c(C)ccc(C(=O)[*:2])c3nc-2c(C(=O)[*:1])c(N)c1=O; NMeV = CN[C@H](C(=O)O)C(C)C; Sar = CNCC(=O)O

Tests used:
[1] = Inhibition of elF4A-mediated renilla luciferase translational activity at 100 to 200 nM in presence of HCV IRES element
[2] = Inhibition of elF4A-mediated renilla luciferase translational activity at 200 to 2000 nM in presence of HCV IRES element
[3] = tested on: HeLa; assay: Antiproliferative activity against human HeLa cells assessed as incorporation of [3H]thymidine in nuclear DNA at 2.5 uM after 24 hrs by scintillation counting; assay type: functional, cell-based
Summary of the method: (§1)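 Each of three tumour cell lines incubated with compound at 2.5 μM for 24 h, then [³H]thymidine added to monitor DNA synthesis; initial proliferation screen.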

[4] = tested on: Jurkat; assay: Antiproliferative activity against human Jurkat cells assessed as incorporation of [3H]thymidine in nuclear DNA at 2.5 uM after 24 hrs by scintillation counting; assay type: functional, cell-based; summary of the method: as §1
[5] = tested on: MDA-MB-231; assay: Antiproliferative activity against human MDA-MB-231 cells assessed as incorporation of [3H]thymidine in nuclear DNA at 2.5 uM after 24 hrs by scintillation counting; assay type: functional, cell-based; summary of the method: as §1
[6] = tested on: HeLa; assay: Inhibition of protein synthesis in human HeLa cells assessed as [35S]cysteine/methionine utilization after 2 hrs by scintillation spectroscopy; assay type: functional, cell-based
Summary of the method: (§2)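 HeLa cells incubated 2 h with varying compound concentrations plus [³⁵S]cysteine/methionine (translation) or [³H]uridine (transcription). Protein synthesis: scintillation counting of TCA-precipitated protein on PVDF membrane. Transcription: scintillation counting of nucleic acids bound to GF/C glass fibre filter.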

[7] = Effect on peptidyl transfer assessed as [35S]methionyl-puromycin formation by TLC
[8] = tested on: HeLa; assay: Inhibition of transcriptional activity in human HeLa cells assessed as [3H]uridine utilization after 2 hrs by scintillation counting; assay type: functional, cell-based; summary of the method: as §2
[9] = tested on: Saccharomyces cerevisiae; assay: Antimicrobial activity against Saccharomyces cerevisiae JB281; assay type: functional, organism-based
Summary of the method: (§3)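 Four isogenic S. cerevisiae strain pairs, each differing only by presence or absence of cyh2, exposed to varying compound concentrations; growth read by optical density; IC50 derived per strain, resistance as ratio between paired strains.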

[10] = tested on: Saccharomyces cerevisiae; assay: Antimicrobial activity against Saccharomyces cerevisiae BY686 expressing ribosomal protein cyh2 and harboring mutation in rpl28; assay type: functional, organism-based; summary of the method: as §3
[11] = Inhibition of [32P]deacetylated phe-tRNA binding to 60S ribosome E-site by footprinting assay
[12] = Binding affinity to 60S ribosome E-site by footprinting assay
Summary of the method: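 DMS footprinting of salt-washed 80S ribosomes preincubated 5 min at room temperature with compound, DMS then 5 min at 37°C; rRNA primer extension with AMV reverse transcriptase and [α-³²P]TTP, sequencing gel. For K_D, 300 μl volume at 50 or 100 nM ribosomes titrated with increasing compound.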

[13] = tested on: Saccharomyces cerevisiae; assay: Antimicrobial activity against Saccharomyces cerevisiae BY108; assay type: functional, organism-based; summary of the method: as §3
[14] = tested on: Saccharomyces cerevisiae; assay: Fold resistance, ratio of IC50 for Saccharomyces cerevisiae BY740 expressing ribosomal protein cyh2 and harboring mutation in rpl28 to IC50 for Saccharomyces cerevisiae […]; assay type: functional; summary of the method: as §3
[15] = species: Oryctolagus cuniculus; assay: Inhibition of translational activity in rabbit reticulocyte assessed as occurrence of ribosomal arrest at start codon at 10 mM by toeprinting assay; assay type: functional
Summary of the method: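 Labelled rabbit β-globin mRNA incubated in rabbit reticulocyte lysate with inhibitor; mixture centrifuged through sucrose gradient, 80S fractions taken to isolate stalled ribosomes; primer extended by AMV reverse transcriptase toward stalled ribosome to map arrest site.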

[16] = tested on: Saccharomyces cerevisiae; assay: Fold resistance, ratio of IC50 Saccharomyces cerevisiae J407alpha expressing ribosomal protein cyh2 and harboring mutation in rpl28 to IC50 for Saccharomyces cerevisiae J47alpha; assay type: functional; summary of the method: as §3
[17] = biological target: Elongation factor 2 (Homo sapiens) (UniProt P13639); assay: Inhibition of eEF2-mediated tRNA translocation assessed as induction of dipeptide accumulation by TLC
[18] = tested on: HEK-293T; assay: Effect on polyribosome profiling in human HEK293T cells assessed as accumulation of 80S ribosomes at 100 uM after 30 mins by spectrophotometry; assay type: functional, cell-based
Summary of the method: (§4)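 HEK 293T cells treated 30 min with compound, then lysed; lysates centrifuged through 15–45% sucrose gradient to give polysome profiles.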

[19] = tested on: HEK-293T; assay: Effect on polyribosome profiling in human HEK293T cells assessed as depletion of polysomes at 50 uM after 30 mins by spectrophotometry; assay type: functional, cell-based; summary of the method: as §4
[20] = biological target: Elongation factor 2 (Homo sapiens) (UniProt P13639); assay: Inhibition of eEF2-mediated tRNA translocation assessed as decrease in tripeptide (Met-Phe-Phe) formation by TLC
[21] = tested on: Saccharomyces cerevisiae; assay: Fold resistance, ratio of IC50 for Saccharomyces cerevisiae BY686 expressing ribosomal protein cyh2 and harboring mutation in rpl28 to IC50 Saccharomyces cerevisiae JB503; assay type: functional; summary of the method: as §3
[22] = tested on: Saccharomyces cerevisiae; assay: Fold resistance, ratio of IC50 for Saccharomyces cerevisiae BY724 expressing ribosomal protein cyh2 and harboring mutation in rpl28 to IC50 for Saccharomyces cerevisiae BY108; assay type: functional; summary of the method: as §3
[23] = tested on: Saccharomyces cerevisiae; assay: Antimicrobial activity against Saccharomyces cerevisiae J47alpha; assay type: functional, organism-based; summary of the method: as §3
[24] = tested on: Saccharomyces cerevisiae; assay: Antimicrobial activity against Saccharomyces cerevisiae BY724 expressing ribosomal protein cyh2 and harboring mutation in rpl28; assay type: functional, organism-based; summary of the method: as §3
[25] = Effect on polyribosome profiling assessed as accumulation of 80S ribosomes after 15 mins by scintillation spectroscopy; assay type: functional
Summary of the method: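 Capped [³²P]-labelled rabbit β-globin RNA incubated in rabbit reticulocyte lysate with compound for 15 min, then centrifuged through 10–35% sucrose gradient.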

[26] = tested on: Saccharomyces cerevisiae; assay: Antimicrobial activity against Saccharomyces cerevisiae JB503; assay type: functional, organism-based; summary of the method: as §3
[27] = tested on: Saccharomyces cerevisiae; assay: Antimicrobial activity against Saccharomyces cerevisiae BY740 expressing ribosomal protein cyh2 and harboring mutation in rpl28; assay type: functional, organism-based; summary of the method: as §3
[28] = biological target: Elongation factor 2 (Homo sapiens) (UniProt P13639); assay: Inhibition of eEF2-mediated tRNA translocation assessed as inhibition of phenylalanyl puromycin formation
Summary of the method: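 Set up as eEF1A binding assay but with GTP; 5 min at 37°C, compound added to 200 μM final, 5 min at room temperature, then eEF2, puromycin and GTP added; 10 min at 37°C; ethyl acetate-extractable phenylalanyl-puromycin counted by scintillation.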

[29] = tested on: HEK-293T; assay: Effect on polyribosome profiling in human HEK293T cells assessed as depletion of polysomes at 100 uM after 30 mins by spectrophotometry; assay type: functional, cell-based; summary of the method: as §4
[30] = biological target: T1, Elongation factor 1-alpha 1 (Homo sapiens) (UniProt P68104); assay: Inhibition of eEF1A-mediated tRNA binding to ternary complex at 200 uM after 10 mins by filtration binding assay
T1 sequence (whole entry): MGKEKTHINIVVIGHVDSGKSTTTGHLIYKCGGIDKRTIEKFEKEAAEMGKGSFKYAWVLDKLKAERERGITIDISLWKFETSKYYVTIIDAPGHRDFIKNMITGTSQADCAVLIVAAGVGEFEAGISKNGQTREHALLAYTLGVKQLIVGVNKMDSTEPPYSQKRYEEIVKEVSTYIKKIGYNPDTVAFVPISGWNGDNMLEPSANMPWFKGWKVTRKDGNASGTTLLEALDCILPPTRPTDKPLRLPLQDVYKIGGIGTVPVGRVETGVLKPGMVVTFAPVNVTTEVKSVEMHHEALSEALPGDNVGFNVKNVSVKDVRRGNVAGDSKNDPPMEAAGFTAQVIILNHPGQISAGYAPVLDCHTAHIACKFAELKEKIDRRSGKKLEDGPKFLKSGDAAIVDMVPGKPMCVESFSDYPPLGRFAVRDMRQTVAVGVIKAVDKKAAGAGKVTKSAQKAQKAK
Summary of the method: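 Ribosomes (89 pmol) in 20 mM HEPES pH 7.4, 100 mM KCl, 10 mM MgCl₂, 1 mM DTT with 200 ng poly(U), 2.2 μg eEF1A, 150 μM GDPNP and 200 μM compound, before 10 pmol [¹⁴C]Phe-tRNA^Phe added; 10 min at 37°C; nitrocellulose filtration, scintillation counting.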

[31] = tested on: Saccharomyces cerevisiae; assay: Antimicrobial activity against Saccharomyces cerevisiae J407alpha expressing ribosomal protein cyh2 and harboring mutation in rpl28; assay type: functional, organism-based; summary of the method: as §3

Q: Which inhibition [1] does the source give for `CC(/C=C/C(C)=C/[C@@H]1Cc2nc(cs2)[C@@H](C)C[C@@H](N)CC(=O)O[C@@H](C)C/C(C)=C/C=C\C(=O)O1)=C\CN(C)C` here?
A: Active

Q: What about the inhibition [2] of the same molecule?
A: Active

Q: With `CO[C@@H](/C=C/CC/C=C/C(=O)O)[C@@H](O)[C@H](C)/C=C(\C)[C@H](O)[C@H](C)C(=O)CCCC1CC(=O)NC(=O)C1` as the molecule, how does the Activity [3] read?
A: inactive

Q: And the Activity [4]?
A: inactive

Q: And the Activity [5]?
A: inactive

Q: What does the source list for `CO[C@@H](/C=C/CC/C=C/C(=O)O)[C@@H](O)[C@H](C)[C@@H](O)/C(C)=C/[C@H](C)C(=O)CCCC1CC(=O)NC(=O)C1`?
A: Activity [3]: inactive; inhibition [6]: inactive; Activity [4]: inactive; Activity [5]: inactive

Q: What does the source list for `CO[C@H]1/C=C/CC/C=C/C(=O)O[C@H]([C@H](C)C(=O)CCCC2CC(=O)NC(=O)C2)/C(C)=C\[C@@H](C)[C@@H]1O`?
A: Activity [3]: inactive; inhibition [6]: inactive; Activity [4]: inactive; Activity [5]: inactive

Q: Which Activity [7] does the source give for `CSC[S@@+]([O-])CC(CO)NC(=O)/C=C/c1c(C)[nH]c(=O)[nH]c1=O` (stereo not given in full) here?
A: Active

Q: For `C/C(=C\[C@H](C)C(=O)C[C@H](O)CC1CC(=O)NC(=O)C1)[C@@H]1OC(=O)CCCC/C=C/C=C\[C@@H]1C` [2H LACTIMIDOMYCIN K], which Activity [3] is on record?
A: inactive

Q: What about the IC50 [6] of the same molecule?
A: 98.5 nM

Q: And the IC50 [8]?
A: > 10000 nM

Q: And the Activity [4]?
A: inactive

Q: And the Activity [5]?
A: inactive

Q: What does the source list for `C[C@@H]1C[C@@H]([C@H](O)CC2CC(=O)NC(=O)C2)C(=O)[C@@H](C)C1` [CYCLOHEXIMIDE]?
A: IC50 [9]: 227 nM; IC50 [6]: 532 nM; inhibition [6]: Dose-dependent effect; IC50 [10]: 7420 nM; inhibition [11]: inactive; Activity [12]: Dose-dependent effect; Kd [12]: 15000 nM; IC50 [13]: 675 nM; Ratio IC50 [14]: 76.3; inhibition [15]: inactive; Ratio IC50 [16]: 232.2; inhibition [17]: Active; Activity [18]: inactive; IC50 [8]: 2880 nM; Activity [19]: Active; inhibition [20]: Active; Ratio IC50 [21]: 232.4; Ratio IC50 [22]: 77; IC50 [23]: 88 nM; IC50 [24]: 52100 nM; Activity [25]: Active; IC50 [26]: 32 nM; IC50 [27]: 17300 nM; inhibition [28]: Active; Activity [29]: inactive; inhibition [30]: inactive; IC50 [31]: 20500 nM

Q: With `Cc1c2oc3c(C)ccc(C(=O)N[C@@H]4C(=O)N[C@H](C(C)C)C(=O)N5CCC[C@H]5C(=O)N(C)CC(=O)N(C)[C@@H](C(C)C)C(=O)O[C@@H]4C)c3nc-2c(C(=O)N[C@@H]2C(=O)N[C@H](C(C)C)C(=O)N3CCC[C@H]3C(=O)N(C)CC(=O)N(C)[C@@H](C(C)C)C(=O)O[C@@H]2C)c(N)c1=O` [DACTINOMYCIN] (I: T[dV]P[Sar][NMeV] / II: T[dV]P[Sar][NMeV]; ester I:1-I:C, II:1-II:C; linker I:N-II:N via Actinocin(1to9)) as the molecule, how does the IC50 [6] read?
A: 520 nM

Q: What about the inhibition [6] of the same molecule?
A: Dose-dependent effect

Q: And the IC50 [8]?
A: 262 nM

Q: Which results are given for `CO[C@H]1/C=C/CC/C=C/C(=O)O[C@@H](/C(C)=C/[C@H](C)C(=O)/C=C/CC2CC(=O)NC(=O)C2)[C@@H](C)[C@@H]1O` [DIDEHYDRO ISOMIGRASTATIN]?
A: Activity [3]: inactive; IC50 [6]: 1910 nM; IC50 [8]: > 10000 nM; Activity [4]: inactive; Activity [5]: inactive

Q: Which results are given for `CO[C@H]1/C=C/CC/C=C/C(=O)O[C@@H](/C(C)=C/[C@H](C)C(=O)CCCC2CC(=O)NC(=O)C2)[C@@H](C)[C@@H]1O` [ISOMIGRASTATIN]?
A: Activity [3]: inactive; IC50 [6]: 624 nM; inhibition [6]: Dose-dependent effect; IC50 [8]: > 10000 nM; Activity [4]: inactive; Activity [5]: inactive
